Structures are written as SMILES. Calls of active or inactive are those of the source. No cut-off for these calls is given here.

Data set [1] has as its system Human alphaherpesvirus 1. In words: Antiviral activity against Herpes simplex virus type 1 infected in rabbit kidney monolayer cells assessed as reduction in viral titer. It counts as functional, organism-based.
Data set [2] in a line: Immunosuppressive activity in H-2d alloantigen-sensitized C57B1/6 (H-2b) mouse spleen effector T cells assessed as inhibition of effector T cell-induced DBA/2 (H-2d) mouse [51Cr]-labeled P815 cell lysis by measuring lysed cells at 100 ug/mL after 4 hrs by [51Cr] release assay relative to control. The class given is functional. Summed up:
(§1)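 C57B1/6 (H-2^b) mice sensitized ip with 30–50 × 10^6 P815 mastocytoma cells (DBA/2-passaged). Spleens pooled from 5–7 mice taken 10 days later. Effectors mixed 50:1 with 51Cr-labeled P815 targets in RPMI 1640/Hepes with 10% heat-inactivated calf serum plus compound. Incubated 4 h at 37 °C in 83% N2/10% CO2/7% O2. Supernatant 51Cr counted, run in quadruplicate. % specific lysis computed from spontaneous and water-lysis controls, then expressed as % of untreated control.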

Data set [3] can be described thus: Immunosuppressive activity in H-2d alloantigen-sensitized C57B1/6 (H-2b) mouse spleen effector T cells assessed as inhibition of effector T cell-induced DBA/2 (H-2d) mouse [51Cr]-labeled P815 cell lysis by measuring lysed cells at 10 ug/mL after 4 hrs by [51Cr] release assay relative to control. It counts as functional. In outline:
as §1

The nature of data set [4]: Immunosuppressive activity in H-2d alloantigen-sensitized C57B1/6 (H-2b) mouse spleen effector T cells assessed as inhibition of effector T cell-induced DBA/2 (H-2d) mouse [51Cr]-labeled P815 cell lysis by measuring lysed cells at 1 ug/mL after 4 hrs by [51Cr] release assay relative to control. It counts as functional. In outline: as §1
Data set [5] is described as follows: Immunosuppressive activity in C57B1/6 mouse spleen effector T cells assessed as ratio of effector T cell to DBA/2 mouse [51Cr]-labeled P815 cell giving 50% specific lysis at 100 ug/mL after 5 days by [51Cr] release assay in presence of B6D2(F1) mouse spleen cells (reference value: 6 no unit). The class given is functional. In outline:
(§2)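 Normal C57B1/6 spleen cells (10 × 10^6) cocultured 5 days at 37 °C (83% N2/10% CO2/7% O2) with 0.5 × 10^6 B6D2F1 spleen cells as antigen and compound at 100 μg/mL. Medium was RPMI 1640 with 20% fetal calf serum and gentamycin, using at least 12 cultures per concentration. Pooled cells were then mixed with 51Cr-P815 targets at various ratios (≥3 replicates/ratio) for 3 h at 37 °C. Lysis was plotted against ratio; lytic unit = cells giving 50% lysis of 25 × 10^3 targets.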

Data set [6] is described as follows: Immunosuppressive activity in C57B1/6 mouse spleen effector T cells assessed as recovery of number of T cell required to give 50% lysis of 25 X 10^3 DBA/2 mouse [51Cr]-labeled P815 cells treated on day 4 of 5 days culture system measured after day 5 by [51Cr] release assay in presence of B6D2(F1) mouse spleen cells relative to control. It counts as functional. Summed up: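 Alloantigen coculture was the same: C57B1/6 spleen cells plus B6D2F1 stimulator cells, 5 days at 37 °C. Here compound was added on day 4 rather than at culture start. On day 5, cells were pooled and assayed against 51Cr-P815 targets for 3 h. Lytic units (cells giving 50% lysis of 25 × 10^3 targets) recovered per culture were expressed as percent of control.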

Data set [7] in a line: Immunosuppressive activity in C57B1/6 mouse spleen effector T cells assessed as effect on number of IgM-anti sheep erythrocyte antibody plaque forming cells per culture at 100 ug/culture after 5 days in presence of sheep erythrocytes (reference value: 6440 +/- 2255 PFC/culture). The class given is functional.
Data set [8] is described as follows: Immunosuppressive activity in C57B1/6 mouse spleen effector T cells assessed as effect on number of IgM-anti sheep erythrocyte antibody plaque forming cells per culture at 10 ug/culture after 5 days in presence of sheep erythrocytes (reference value: 6440 +/- 2255 PFC/culture). The class given is functional.
Data set [9] is described as follows: Immunosuppressive activity in C57B1/6 mouse spleen effector T cells assessed as effect on number of IgM-anti sheep erythrocyte antibody plaque forming cells per culture at 1 ug/culture after 5 days in presence of sheep erythrocytes (reference value: 6440 +/- 2255 PFC/culture). The class given is functional.
Data set [10] concerns Human alphaherpesvirus 1. In words: Antiviral activity against Herpes simplex virus type 1 infected in mouse assessed as mean survival time at 150 mg/kg, sc tid administered for 4 days (reference value: 8.3 days). The note with it: route subcutaneous. The class given is functional. In outline: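 HSV-1-infected mice dosed subcutaneously three times daily on days 0–4. Vehicle-dosed infected mice served as controls. Read-out was mean survival time in days.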

A short description of data set [11]: Immunosuppressive activity in C57B1/6 mouse spleen effector T cells assessed as inhibition of effector T cell-induced DBA/2 mouse [51Cr]-labeled P815 cell lysis at 100 ug/mL after 5 days by [51Cr] release assay in presence of B6D2(F1) mouse spleen cells relative to control. The note with it: C57B1/6, P815, Spleen, 120 h. The class given is functional. In outline: as §2

The nature of data set [12]: Cytotoxicity against C57B1/6 (H-2b) mouse spleen effector T cells assessed as decrease in cell number at 1 to 100 ug/mL after 4 hrs relative to control. It counts as cell-based.
Data set [13] in a line: Cytotoxicity against C57B1/6 mouse spleen effector T cells assessed as decrease in cell number at 100 ug/mL after 5 days relative to control. It counts as cell-based. To be noted: 120 h.
Data set [14] has as its system Human alphaherpesvirus 1. In words: Antiviral activity against Herpes simplex virus type 1 infected in rabbit kidney monolayer cells assessed as reduction in viral titer at 25 ug/mL relative to control. It counts as functional.
Data set [15] deals with Human alphaherpesvirus 1. The data set can be described thus: Antiviral activity against Herpes simplex virus type 1 infected in mouse assessed as mean survival time at 200 mg/kg, sc tid administered for 4 days (reference value: 8.3 days). It counts as functional. The note with it: route subcutaneous.

For `CC(=O)OC[C@H]1O[C@@H](n2c(=O)[nH]c(=O)n(C)c2=O)[C@@H](OC(C)=O)[C@@H]1OC(C)=O`, the result in the data set with Human alphaherpesvirus 1 [1] was inactive. In addition, the “Specific lysis, % of untreated control” value amounted to 88% in data set [2] and 96% in data set [3]. In addition, in data set [4], the “Specific lysis as % of untreated control” value is listed as 96%. Further, the Ratio in [5] came to 10.5. In addition, the Activity in data set [6] worked out at 90%. The PFC in data set [7] worked out at 10040; in [8] it was 4307; in data set [9], 4907.
As usually defined, the inhibition is the change of the read-out against control, counted positive when it falls. As to `Cn1c(=O)nc2n(c1=O)[C@@H]1O[C@H](CO)[C@@H](O)[C@@H]1O2`, the MST in the data set with Human alphaherpesvirus 1 [10] amounted to 5.4 days. Moreover, the “Specific lysis, % of untreated control” value in data set [2] was determined as 92%; in [3], 88%. The “Specific lysis as % of untreated control” value in data set [4] was 100%. The inhibition at 100 µg/mL in [11] was determined as 90%. For the same compound, the Activity entry was “Non-toxic” in [12], 90% in data set [6] and “Non-toxic” in data set [13]. For the same compound, the PFC came to 7107 in data set [7], 4853 in data set [8] and 4227 in data set [9].
As for `Cn1c(=O)[nH]c(=O)n([C@@H]2O[C@H](CO)[C@@H](O)[C@@H]2O)c1=O`, in the data set on Human alphaherpesvirus 1 [1], the outcome was inactive. For the same compound, the figures for the “Specific lysis, % of untreated control” value in data set [2] and in data set [3] were 93% and 98%, respectively. In addition, the “Specific lysis as % of untreated control” value in [4] is listed as 94%. The inhibition at 100 µg/mL in data set [11] amounted to 84%. Moreover, the Activity result is “Non-toxic” in data set [12], 90% in data set [6] and “Non-toxic” in [13]. The results for the PFC in [7], in [8] and in data set [9] were 6293, 5520 and 6240, respectively.
For `CC(=O)OC[C@H]1O[C@@H]2[C@@H](Oc3nc(=O)n(C)c(=O)n32)[C@@H]1OC(C)=O`, the outcome in the data set with Human alphaherpesvirus 1 [1] was Active. Further, the “Specific lysis, % of untreated control” value came to 93% in data set [2] and 103% in data set [3]. The “Specific lysis as % of untreated control” value in data set [4] turned out to be 95%. The Ratio in [5] turned out to be 8.5. For the same compound, the Activity in [6] stood at 90%. Moreover, the PFC in data set [7] turned out to be 8720; in [8], 5933; in data set [9] it was 5240.
`CN1CN([C@H]2C[C@H](O)[C@@H](CO)O2)C(=O)NC1=O`: in the data set with Human alphaherpesvirus 1 [14], the “fold change (FC)” value was 10. The MST with Human alphaherpesvirus 1 [15] is 18 days. Besides, the “Specific lysis, % of untreated control” value in [2] is reported as 73%; in data set [3], 88%. Also, the “Specific lysis as % of untreated control” value in data set [4] amounted to 90%. Also, the Ratio in data set [5] is reported as 7.2. Besides, in [6], the Activity was 90%.
